SKN-1 inh – suppressors of acrylamide-induced Pgst-4::GFP reporter in worms, primary screen, SKN-1 inhibitor project, whole organism, uHTS, GFP/RFP fluorescence ratio, strain VP596 | actives 0.49% (n = 360,000) | C. elegans VP596 Pgst-4::GFP/RFP ratio, 24 h | AID 624304, 2012 | inhibition, % at 21.8 µM;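 active = interference check ratio from 0.5 to 1.5 plus GFP to RFP signal ratio inhibition reaching or exceeding a fixed threshold, cut at about 30% in these data, passing the limit was not always enough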
MLLE-PAM2 inh – inhibitors of PABP1 MLLE–PAM2 peptide binding, primary screen, biochemical, fluorescence polarization, FITC-PAM2, GST-MLLE. Polyadenylate-binding protein 1 (Homo sapiens), P11940. inhibition, % at 20 µM. actives 0.36% (n = 360,000). AID 588489, 2011; in the data active = inhibition above about 35%, passing the limit was not always enough;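 also: plate controls were DMSO wells with GST-MLLE for no effect and wells lacking GST-MLLE protein for full effect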
eIF4H inh – human eIF4H binding inhibitors, primary screen, translation initiation inhibitor project, biochemical, uHTS, fluorescence polarization. eIF4H fluorescence polarization binding assay. inhibition, % at 35 µM. actives 0.94% (n = 290,000). AID 2012, 2009;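 also: calls also rest on retests at 20 µM and on dose response follow-up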
PABP FP inh – PABP poly(A) RNA binding inhibitors, primary screen, biochemical, fluorescence polarization, uHTS. Polyadenylate-binding protein 1 (Homo sapiens), P11940. calls only at 35 µM. actives 1% (n = 290,000). AID 2014, 2009;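 also: calls also rest on retests at 20 µM and on dose response follow-up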
MT1-MMP act inh – blockers of MT1-MMP proenzyme processing, primary screen, HT1080 RFP-PRO-GFP cells, GFP/RFP fluorescence | Matrix metalloproteinase-14 (Homo sapiens), P50281 | GFP/RFP ratio fluorescence, overnight; percent of plate control window, DMSO zero | GFP/RFP ratio change, % at 20 µM | actives 0.061% (n = 360,000);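 active = GFP/RFP ratio change of at least 30% with cell ATP level not reduced by more than half and red fluorescence within 50% of control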
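Assay system – RFP-PRO-GFP reporter HT1080 cells · Compound dosing – single dose of 20 µM compound, 1% DMSO final · Incubation – overnight compound exposure at 37 °C · Measure – GFP/RFP fluorescence ratio · Benchmarks – DMSO wells and RFP-L50D-GFP cells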
* = called active by the depositor; i = inactive; . = no result shown; + = active, no number; ! = not confirmed by another sample. Hits are enriched below; roughly 1.8% of the tested compounds scored in any of these assays. Unless noted, no rule for the calls is given here.

SMILES	SKN-1 inh	MLLE-PAM2 inh	eIF4H inh	PABP FP inh	MT1-MMP act inh
CC(=O)Nc1ccc(SC[C@H](C)CN2CC[C@H](C(C)(C)C)CCC2=O)cc1	19	46*	.	.	1
C[C@@H]1CN([C@@H](C)CO)C(=O)CCCn2nncc2CO[C@H]1CN(C)C(=O)NC1CCCCC1	11	-3	.	.	-1
O/N=C1/CCc2cccc3cccc1c23	2	19	62*	+	-17
CCc1ccc(NS(=O)(=O)c2ccc3oc(=O)ccc3c2)cc1	13	2	-3	i	.
COc1cccc(CN(C)CC(=O)NC(=O)NCc2ccco2)c1	4	3	50*	+	4
C/C(=N\NC(=O)c1ccc(C)cc1C)c1ccc2c(c1)Nc1ccccc1S2	9	6	-12	i	9
CC(=O)N(/N=C1\Sc2ccccc2C1=O)c1ccccc1C	40*	-52	10	i	-23
COCC(=O)Nc1sc2c(c1C(=O)OC)CCC(C)C2 (stereo unspecified)	15	0	-7	i	5
COc1ccccc1N1CCN(C2CCCN(C(=O)CCc3ccccn3)C2)CC1 (stereo unspecified)	10	7	-6	i	-4
CC(=O)Nc1cccc(NC(=O)COc2ccc3c(c2)OCO3)c1	-3	-4	4	i	-1
CS(=O)(=O)N1CCN(C(=S)NCc2ccc(Cl)cc2)CC1	-3	-120	82*	+	2
O=C(OCc1ccccc1)N1CCC2CC1c1cc(-c3ccc4c(c3)OCO4)ccc12 (stereo unspecified)	9	11	.	.	-3
O=C(CSc1nc2c(c(=O)n1-c1ccc(F)cc1)SCC2)NCc1ccco1	7	45*	2	i	-1
c1ccc(C[C@H]2CN=C(Nc3ccccc3)N2CC2CCCC2)cc1	11	.	.	.	3
COc1ccc(CNC(=O)CSc2nnc3c(n2)[nH]c2ccccc23)cc1	-3	-3	-3	i	-3
O=S(=O)(N[C@H](CO)Cc1ccccc1)c1ccc(Br)cc1F	-4	-11	.	.	1
COC(=O)c1ccccc1NC(=O)Cc1nc(-c2ccccc2)sc1-c1ccc(C)cc1	5	-19	+	+	-2
Cc1nc2ccc(NC(=O)C3COc4ccccc4O3)cc2s1 (stereo unspecified)	12	-102	.	.	-2
Cc1cccc(NC(=S)N/N=C/c2ccc([N+](=O)[O-])s2)c1	44*	-37	1	i	-31
CCOc1ccc2nc(SCC(=O)c3ccc(Cl)s3)sc2c1	8	-69	55*	+	4
O=C(C[C@@H]1C=C[C@@H](NC(=O)C2CC2)[C@@H](CO)O1)NCc1ccccc1Cl	9	.	.	.	-3
C=CCOc1ccc(/C=C/C(=O)OCC(=O)NCc2cccs2)cc1	21	-9	.	.	1
COc1ccc2c(c1)C(C)(Cc1ccc(C(=O)c3ccccc3)cc1)C(=O)N2 (stereo unspecified)	2	10	.	.	9
O=C(NC(=S)Nc1ccccc1O)c1ccccc1Cl	-3	44*	1	i	-3
CSCC[C@H](NC(=O)c1cccc(S(=O)(=O)N2CCCCC2)c1)c1nc2ccccc2[nH]1	-6	0	.	.	3
SMILES	SKN-1 inh	MLLE-PAM2 inh	eIF4H inh	PABP FP inh	MT1-MMP act inh
O=C1NC(=Nc2ccc3ccccc3c2)S/C1=C/c1ccco1	9	-78	80*	i	-3
CC(=O)c1ccc(OCc2cc(C(=O)NC(C)c3cnn(C)c3)no2)cc1 (stereo unspecified)	14	-7	-5	i	-3
CN1CCC(N(C)C(=O)c2cc(-c3ccccc3Cl)nc3ccccc23)CC1	-14	-2	.	.	-4
FC(F)(F)c1ccccc1Cc1c(-c2cccc(Br)c2)nc2c3ccccc3ccn12	27	-21	.	.	16
CC(C)c1ccccc1-n1c(SCC(=O)N2CCc3ccccc3C2)nc2ccccc2c1=O	1	0	5	+	-20
COc1ccc(/C=C/C(=O)Nn2cnnc2)cc1	7	-9	0	i	4

High-throughput results as filed in PubChem BioAssay.
